About 1,500 (0.42%) of roughly 360,000 compounds were called active. The sample holds actives, similar compounds and a random draw of the others, so the mix is not that of the screen. A number with no mark means an inactive call.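 The calls were made as follows: active = inhibition above a per-plate cutoff of the control wells' mean inhibition plus 3 SD (cut at about 5.5% in these data); inactive = the rest.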
System: methionyl-tRNA synthetase (Trypanosoma brucei brucei)
Experiment: inhibition of trypanosome methionyl-tRNA synthetase – biochemical, luminescence, primary screen (AID 624268);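 also: 0% = DMSO wells median and 100% = median of wells with control inhibitor compound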
Conditions: purified T. brucei MetRS, ATP depletion, Kinase-Glo luminescence; at 11.9 µM; stronger effect = higher value
Outline: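 Test system: purified T. brucei MetRS enzyme. Also added: ATP, methionine and E. coli bulk tRNA substrates. Compound: 11.9 µM single point. Schedule: 15 min enzyme-compound preincubation, 2 h reaction, 10 min detection, 25 °C. Signal: luciferase luminescence of residual ATP, Kinase-Glo. Evaluation: percent inhibition versus plate control medians. Controls: DMSO wells, low control.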

Row | SMILES | inhibition
1 | O=C(COC(=O)c1ccc(F)cc1F)Nc1ncccn1 | 0.09%
2 | COCCN1C(=O)N(c2ccc(Cl)cc2)C(=O)C1CC(=O)Nc1cc(OC)cc(OC)c1 (stereo unspecified) | 0.28%
3 | Cc1ccccc1OCC(=O)NNC(=O)c1ccc(-n2cncn2)c([N+](=O)[O-])c1 | 8.29% (active)
4 | O=C(Nc1cccc(Cl)c1)Nc1ccccc1NS(=O)(=O)c1cccs1 | -0.14%
5 | O=C(NCc1cc(C(F)(F)F)cc(C(F)(F)F)c1)C1CC(c2cccc(F)c2)=NO1 (stereo unspecified) | -0.13%
6 | Cc1ccn2c(=O)nc(SCC(=O)NCc3ccc(F)cc3)nc2c1 | -0.43%
7 | CN(C(=O)CSc1nnc(-c2c[nH]c3ccccc23)o1)C1CCS(=O)(=O)C1 (stereo unspecified) | 8.69% (active)
8 | O=C1COc2ccc(C(=O)COC(=O)C3CC(O)CN3S(=O)(=O)c3ccc(Cl)cc3)cc2N1 (stereo unspecified) | 0.64%
9 | CCOC(=O)CC1=CC(=O)Nc2ccccc2N1 | -0.37%
10 | CN1CCN(S(=O)(=O)c2ccc3[nH]cc(C(=O)O)c(=O)c3c2)CC1 | 1.71%
11 | C=CCC(Nc1ccccc1)c1cccc(OC)c1OC (stereo unspecified) | 0.2%
12 | CCCNC(=O)C1(C)CCN(C(=O)c2ccc(F)cc2Cl)C1 (stereo unspecified) | -0.42%
13 | COc1cc(/C=N\NC(=O)c2nonc2N)c(OC)cc1Br | -0.27%
14 | O=Cc1c(NCCCN2CCCC2=O)c2ccccc2[nH]c1=O | -0.57%
15 | CCc1cccc(CC)c1NC(=O)COc1ccccc1C(=O)c1cc(C#N)c(=O)n(C2CCCCC2)c1 | 0.13%
16 | COc1ccc(NC(=O)CSc2nnc(Cc3ccccc3)c(=O)n2N)cc1 | -0.2%
17 | CC1(C)CC(=O)C=C(c2cccc3c2Oc2ccccc2S3)C1 | -0.11%
18 | O=C(Nc1ccccc1)c1ccccc1Br | 0.92%
19 | O=C(ON=C1CCN(S(=O)(=O)c2ccccc2)CC1)c1ccc(Cl)cc1 | -0.24%
20 | Nc1cc(N)nc(SCc2cccc(F)c2)n1 | -0.35%
21 | O=CN1CCN(C2CC(=O)N(c3ccc4c(c3)OCO4)C2=O)CC1 (stereo unspecified) | -2.06%
22 | CN(C)CCn1c(=S)[nH]c2ccc(Cl)cc2c1=O | 0.6%
23 | COc1ccc2[nH]c3nc(SCC(=O)NC4CC4)nnc3c2c1 | 0.12%

Row | SMILES | inhibition
24 | CSc1nsc(NC(=O)Nc2ccccc2)n1 | 19.9% (active)
25 | c1ccc2cc3c(NCCN4CCOCC4)ccnc3cc2c1 | 34.1% (active)
26 | Cc1ccc(C(O)c2ncc(-c3ccccc3F)[nH]2)cc1F (stereo unspecified) | -0.2%
27 | Cc1nn(C)c(Oc2ccc(Cl)cc2)c1C=O | -0.76%
28 | O=C(O)c1ccc(NS(=O)(=O)c2ccc3c(c2)C(=O)c2cc(S(=O)(=O)Nc4ccc(C(=O)O)cc4)ccc2-3)cc1 | 5.69% (active)
29 | Cc1ccc(O)c(CNc2nc3ccccc3[nH]2)c1 | 72.6% (active)
30 | Oc1[nH]c2ccc(Br)cc2c1N=Nc1nn[nH]n1 | 5.61% (active)
31 | Cc1cccc(N2CCN(C(c3ccc(N(C)C)cc3)c3nnnn3C(C)(C)C)CC2)c1C (stereo unspecified) | -1.18%
32 | Cc1ccc(N2C(=O)CC(NCc3ccc4c(c3)OCO4)C2=O)cc1Cl (stereo unspecified) | 12.1% (active)
33 | Cc1nn(Cc2ccccc2)c(C)c1C(=O)NCCCN1CCCC1=O | -0.02%
34 | CCOc1ccccc1C1CC(c2ccc(Cl)cc2)Nc2nc(N)nn21 (stereo unspecified) | 0.5%
35 | Cc1cc(=O)n2nc(N3CCC(C(=O)Nc4c(F)c(F)c(F)c(F)c4F)CC3)sc2n1 | -0.7%
36 | CCCOn1c(-n2nc(C)cc2C)nc2ccccc2c1=O | -0.74%
37 | Clc1ccccc1SCc1nc2ccccc2[nH]1 | 7.72% (active)
38 | O=C(c1ccc(NS(=O)(=O)c2ccc3[nH]c(=O)[nH]c3c2)cc1)N1CCCCC1 | -0.5%
39 | Cc1csc(/N=C/N(C)C)c1C#N | -0.21%
40 | O=C(Cc1ccc(S(=O)(=O)N2CCOCC2)s1)NCCOc1ccccc1F | -0.22%
41 | O=C(Cc1ccc(S(=O)(=O)N2CCOCC2)s1)Nc1ccc(Br)c(C(F)(F)F)c1 | 9.17% (active)
42 | COc1ccc(C2CC(c3ccc(Cl)cc3Cl)Nc3nc(N)nn32)cc1OC (stereo unspecified) | 9.33% (active)
43 | CCCC(NC(=O)c1ccco1)c1nc2ccccc2[nH]1 (stereo unspecified) | 0.25%
44 | COc1ccccc1-n1c(SCC(=O)Nc2ccc(Cl)cc2)nc(O)c(Cc2ccccc2)c1=O | 55.1% (active)
45 | NCCCCCC(=O)N/N=C/c1ccc2nccnc2c1 | -0.25%
46 | COc1ccc(-n2c(SCC(=O)NCc3cccs3)nnc2-c2ccoc2C)cc1 | -0.5%

Row | SMILES | inhibition
47 | COc1ccccc1C(=O)N(Cc1ccc(C)o1)C1CCS(=O)(=O)C1 (stereo unspecified) | -0.11%
48 | CCN1CCCC1Cn1cnc2c([nH]c3cc(OC)ccc32)c1=O (stereo unspecified) | 0.01%
49 | CCc1ccc(NC(=O)N2CCc3ccccc3C2)cc1 | -0.43%
50 | CN1CCCN(C(=O)C2CCCCC2)CC1 | -0.59%
51 | Cc1ccc(S(=O)(=O)Nc2nc(CN3CCOCC3)nc3sc(C)c(C)c23)cc1 | -0.08%
52 | COc1ccc(S(=O)(=O)N2CCOC2CNC(=O)C(=O)NCc2ccncc2)cc1C (stereo unspecified) | -0.16%
53 | O=C(CCCOc1ccc(Cl)cc1Cl)NNC(=O)C1CCC1 | 1.44%
54 | Cc1ccc(C(=O)Nc2ccc(C)c(S(=O)(=O)N(C)C)c2)s1 | -0.69%
55 | Cc1c(CN2CCC(CO)(CCOc3ccccc3)CC2)[nH]c2ccc(Cl)cc12 | 8.27% (active)
56 | COc1ccccc1NS(=O)(=O)N(C)C | -0.33%
57 | COc1ccc(NC(=O)C(NC(C)=O)C(=O)NCc2ccccc2Cl)cc1 (stereo unspecified) | 7.6% (active)
58 | O=C(OCc1nc2ccccc2[nH]1)C1CCCCC1 | 14.4% (active)
59 | Cn1c(NN)nc2sc3c(c2c1=O)CCC3 | -0.59%
60 | Cc1cc(C(=O)NNC(=O)c2cccc(S(=O)(=O)N3CCOCC3)c2)c2ccccc2n1 | -0.24%
61 | CCOC(=O)CN(C(=O)CN1CCOCC1)c1ccc(Br)cc1 | -1.11%
62 | CCn1c(CSCc2c(Cl)cccc2Cl)n[nH]c1=S | 0.37%
63 | O=S(=O)(c1ccccc1)N1CCC(c2ccccc2)CC1 | 0.06%
64 | COCCNC(=O)CN1C(=O)CSc2ncccc21 | 0.04%
65 | Cn1nc(C(F)(F)F)c(-c2ccc(F)cc2)c1NC(=O)CSCC(=O)O | -1.21%
66 | O=C(NCc1ccco1)c1sc2cccc(F)c2c1Cl | -1.04%
67 | Cc1ccc(C)c(N2C(=O)CS/C2=N\NC(=O)c2ccccc2Cl)c1 | -0.16%
68 | CCOc1cc(NC(=S)NCCCN(C)C)c(OCC)cc1NC(=O)C1CC1 | -0.32%
69 | O=C(O)c1cc2c(cc1NC(=O)c1c(F)cccc1Cl)OCCCO2 | 0.17%

Row | SMILES | inhibition
70 | CCOC(=O)C1=C(c2ccccc2)NC(=O)NC1c1cc(OCC)c(O)c([N+](=O)[O-])c1 (stereo unspecified) | -0.17%
71 | Cc1ccnc2nc(C(=O)OCC(=O)N(CC(C)C)CC(C)C)nn12 | -0.19%
72 | C=CCNC(=S)N/N=C/c1ccc(C)s1 | -0.64%
73 | C[C@H]1CN(c2ccc(Br)cc2)C(=O)[C@@H]1CC(=O)Nc1ccc(Br)cc1 | -0.7%
74 | CN(C(=O)CSc1nnc(Nc2ccccc2)s1)C1CCS(=O)(=O)C1 (stereo unspecified) | 6.74% (active)
75 | O=C(CSc1nnc(-c2c[nH]c3ccccc23)n1-c1ccc(F)cc1)NCc1ccco1 | 3.05%
76 | CCOC(=O)c1cccc(NC(=O)CCc2c(C)nc3ncnn3c2C)c1 | -0.04%
77 | Cn1ccsc1=NC(=O)c1cc(S(=O)(=O)N2CCOCC2)ccc1Cl | 0%
78 | O=C(NNc1cc(Cl)cc(Cl)c1)c1c(F)cccc1Cl | 45.1% (active)
79 | CCCn1cc(S(=O)(=O)c2ccc(C)cc2)c(=O)c2cc(OCC)ccc21 | -0.04%
80 | Cn1c(N)c(C(=O)COC(=O)c2cccc(S(=O)(=O)N3CCOCC3)c2)c(=O)n(C)c1=O | 0.03%
81 | COC(=O)c1c(CCl)noc1C(=O)NC(C)C | -0.34%
82 | Cc1ccccc1OCC(=O)NNC(=O)c1cc(S(=O)(=O)N(C)C)ccc1N1CCCC1 | -0.26%
83 | COc1ccc(OCC(O)CNC(=O)Nc2ccc(Cl)cc2)cc1 (stereo unspecified) | 60.1% (active)
84 | Cc1ccc(OCCOCCOc2ccc(Br)cc2/C=N\NC(=O)c2ccncc2)cc1 | 0.03%
85 | O=C(N[C@H]1CC[C@H](CC(=O)N2CCCCC2)O[C@@H]1CO)c1cccc(F)c1 | -0.31%
86 | O=C(O)c1cccnc1Sc1ncnc2sc3c(c12)CCC3 | -0.25%
87 | CC(C)(CNC(=O)c1cc(=O)[nH]c2ccccc12)N1CCOCC1 | 0.28%
88 | COc1ccc(NC(=O)N2CCCC2C(=O)NCc2ccccc2Cl)cc1 (stereo unspecified) | -0.13%
89 | CN(CC(=O)NCCc1ccc(S(N)(=O)=O)cc1)CC(=O)Nc1ccc(Cl)cc1 | -0.04%
90 | O=C(NCCN1CCOCC1)c1ccccc1N1C(=O)[C@@H]2Cc3c([nH]c4ccccc34)C(c3cccc(Cl)c3)N2C1=O (stereo partly specified) | 11.4% (active)
91 | CSc1ccc(S(=O)(=O)NCc2ccc(Cl)cc2)cc1 | -1.21%
